Results taken from ChEMBL document CHEMBL4000163, “Pyrazole derived ultra-short antimicrobial peptidomimetics with potent anti-biofilm activity” (Eur J Med Chem, 2017).
Converted amounts (≈) assume the structure as drawn. The source made the active and inactive calls. No cut-off for these calls is given here.

Columns and labels:
Escherichia coli [1] = assay: Antimicrobial activity against Escherichia coli KCTC 1682 incubated for 18 to 20 hrs by broth microdilution assay; assay type: functional; conditions: read-out: MIC100
Method in brief: (§1)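 Broth microdilution in 1% peptone. Inoculum was 2 × 10⁶ CFU/mL mixed 1:1 with serial 2-fold peptide dilutions and incubated 18–20 h at 37 °C. Growth was read as absorbance at 600 nm; MIC is the lowest peptide concentration giving 100% growth inhibition.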

Pseudomonas aeruginosa [2] = assay: Antimicrobial activity against Pseudomonas aeruginosa KCTC 1637 incubated for 18 to 20 hrs by broth microdilution assay; assay type: functional; conditions: read-out: MIC100; method in brief: as §1
[3] = tested on: Staphylococcus epidermidis; assay: Antimicrobial activity against Staphylococcus epidermidis KCTC 1917 incubated for 18 to 20 hrs by broth microdilution assay; assay type: functional; conditions: read-out: MIC100; method in brief: as §1
Staphylococcus aureus [4] = assay: Antimicrobial activity against Staphylococcus aureus KCTC 1621 incubated for 18 to 20 hrs by broth microdilution assay; assay type: functional; conditions: read-out: MIC100; method in brief: as §1
[5] = Therapeutic index, ratio of MHC for sheep RBC to MIC for Staphylococcus epidermidis KCTC 1917
[6] = Therapeutic index, ratio of MHC for sheep RBC to MIC for Staphylococcus aureus KCTC 1621
Pseudomonas aeruginosa [7] = assay: Antibiofilm activity against multidrug-resistant Pseudomonas aeruginosa CCARM 2095 after 24 hrs by crystal violet staining based method; assay type: functional; conditions: CCARM 2095, 24 h
Method in brief: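 MDRPA 2095 (1×10^6 cfu/mL) in MHB with 0.2% glucose, 24 h at 37 °C with or without peptide (2-fold dilutions, 1-64 µg/mL), six wells each. Wells washed with PBS, methanol-fixed, stained with 0.1% crystal violet 5 min, stain resolubilized in 95% ethanol, absorbance at 600 nm.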

Escherichia coli [8] = assay: Induction of inner membrane permeabilisation in Escherichia coli ML-35 assessed as ONPG hydrolysis up to 30 ug/ml by beta-galactosidase enzyme coupled spectrophotometric analysis; assay type: functional
Method in brief: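 E. coli ML-35 (constitutive cytoplasmic β-galactosidase, lactose permease-deficient) washed and resuspended to OD600 0.5 in 10 mM sodium phosphate pH 7.4, 100 mM NaCl, with 1.5 mM ONPG. o-Nitrophenol release tracked spectrophotometrically over time after peptide addition at various concentrations.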

Staphylococcus aureus [9] = assay: Induction of cytoplasmic membrane depolarization in Staphylococcus aureus KCTC 1621 assessed as loss of membrane potential after 1 hr by DiSC3(5) dye based fluorescence assay; assay type: functional
[10] = Therapeutic index, ratio of MHC for sheep RBC to geometric mean of MICs for four bacterial strains
[11] = as above; remark: listed apart in the source
Enterococcus faecium = assay: Antibacterial activity against vancomycin-resistant Enterococcus faecium ATCC 51559 after 18 to 20 hrs by broth microdilution assay; assay type: functional; conditions: read-out: MIC100
Method in brief: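 Broth microdilution in 1% peptone: bacteria at 2 × 10⁶ CFU/mL mixed 1:1 with serial 2-fold peptide dilutions, 18-20 h at 37 °C; growth read as absorbance at 600 nm. MIC taken as lowest concentration giving 100% growth inhibition.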

Escherichia coli [12] = assay: Induction of outer membrane permeabilization in Escherichia coli KCTC 1682 assessed as NPN uptake by spectrofluorophotometric analysis; assay type: functional
Method in brief: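 E. coli KCTC 1682 at OD600 0.05 in 5 mM HEPES pH 7.2 with 5 mM KCN; NPN 10 µM final, background fluorescence recorded (ex 350, em 420 nm). Peptide aliquots at various concentrations added and fluorescence followed over time until no further rise.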

Escherichia coli [13] = assay: Antimicrobial activity against Escherichia coli KCTC 1682 using 4 hrs trypsin incubated compound measured after overnight incubation by radial diffusion assay; assay type: functional
Method in brief: (§2)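 Radial diffusion: mid-log cells (2×10^6 CFU/ml in LB) in 0.7% agarose. Peptide stock (10 mg/mL) added to trypsin in PBS (0.2 µg/mL), 4 h at 37 °C, stopped by liquid-nitrogen freezing; 10 µL on paper discs on the plates, overnight at 37 °C. Clearance-zone diameters measured.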

Staphylococcus aureus [14] = assay: Antimicrobial activity against Staphylococcus aureus KCTC 1621 using 4 hrs trypsin incubated compound measured after overnight incubation by radial diffusion assay; assay type: functional; method in brief: as §2
Pseudomonas aeruginosa [15] = assay: Potency index, ratio of LL-37 MIC100 to compound MIC100 for Pseudomonas aeruginosa KCTC 1637; assay type: functional
Staphylococcus aureus [16] = assay: Potency index, ratio of LL-37 MIC100 to compound MIC100 for Staphylococcus aureus KCTC 1621; assay type: functional
Staphylococcus aureus [17] = assay: Potency index, ratio of melittin MIC100 to compound MIC100 for Staphylococcus aureus KCTC 1621; assay type: functional
Pseudomonas aeruginosa [18] = assay: Potency index, ratio of melittin MIC100 to compound MIC100 for Pseudomonas aeruginosa KCTC 1637; assay type: functional

SMILES: N=C(N)NCCC[C@H](NC(=O)c1nn(CCC(c2ccccc2)c2ccccc2)cc1N)C(N)=O
- MIC (Escherichia coli [1]): > 64 µg/mL
- MIC (Pseudomonas aeruginosa [2]): 32 µg/mL (≈ 67.1 µM)
- MIC [3]: > 64 µg/mL
- MIC (Staphylococcus aureus [4]): > 64 µg/mL

SMILES: N=C(N)NCCC[C@@H]1NC(=O)c2nn(CCC(c3ccccc3)c3ccccc3)cc2NC(=O)CSCC(C(N)=O)NC(=O)[C@H](CCCNC(=N)N)NC(=O)c2nn(CCC(c3ccccc3)c3ccccc3)cc2NC1=O (some centres not stated)
- MIC (Escherichia coli [1]): > 64 µg/mL
- MIC (Pseudomonas aeruginosa [2]): > 64 µg/mL
- MIC [3]: 64 µg/mL (≈ 59.3 µM)
- MIC (Staphylococcus aureus [4]): 16 µg/mL (≈ 14.8 µM)

SMILES: N=C(N)NCCC[C@H](NC(=O)c1nn(CCC(c2ccccc2)c2ccccc2)cc1NC(=O)[C@H](CCCNC(=N)N)NC(=O)c1nn(CCC(c2ccccc2)c2ccccc2)cc1N)C(N)=O
- MIC (Escherichia coli [1]): 32 µg/mL (≈ 34.2 µM)
- MIC (Pseudomonas aeruginosa [2]): 32 µg/mL (≈ 34.2 µM)
- MIC [3]: 32 µg/mL (≈ 34.2 µM)
- MIC (Staphylococcus aureus [4]): 8 µg/mL (≈ 8.55 µM)

SMILES: N=C(N)NCCC[C@H](NC(=O)c1nn(CCc2cccc3ccccc23)cc1NC(=O)[C@H](CCCNC(=N)N)NC(=O)c1nn(CCc2cccc3ccccc23)cc1NC(=O)[C@H](CCCNC(=N)N)NC(=O)c1nn(CCc2cccc3ccccc23)cc1N)C(N)=O
- MIC (Escherichia coli [1]): > 64 µg/mL
- MIC (Pseudomonas aeruginosa [2]): > 64 µg/mL
- MIC [3]: 64 µg/mL (≈ 50.2 µM)
- MIC (Staphylococcus aureus [4]): 8 µg/mL (≈ 6.27 µM)

SMILES: CCC(CC)Cn1cc(N)c(C(=O)N[C@@H](CCCNC(=N)N)C(N)=O)n1
- MIC (Escherichia coli [1]): > 64 µg/mL
- MIC (Pseudomonas aeruginosa [2]): > 64 µg/mL
- MIC [3]: > 64 µg/mL
- MIC (Staphylococcus aureus [4]): > 64 µg/mL

SMILES: N=C(N)NCCC[C@H](NC(=O)c1nn(CCC(c2ccccc2)c2ccccc2)cc1NC(=O)[C@H](CCCNC(=N)N)NC(=O)c1nn(CCC(c2ccccc2)c2ccccc2)cc1NC(=O)[C@H](CCCNC(=N)N)NC(=O)c1nn(CCC(c2ccccc2)c2ccccc2)cc1N)C(N)=O
- MIC (Escherichia coli [1]): 64 µg/mL (≈ 45.9 µM)
- MIC (Pseudomonas aeruginosa [2]): > 64 µg/mL
- MIC [3]: 64 µg/mL (≈ 45.9 µM)
- MIC (Staphylococcus aureus [4]): 32 µg/mL (≈ 22.9 µM)

SMILES: CC[C@H](C)[C@H](NC(=O)[C@H](CCCCN)NC(=O)[C@H](CCC(=O)O)NC(=O)[C@H](CCCCN)NC(=O)[C@H](CO)NC(=O)[C@H](CCCCN)NC(=O)[C@H](CCCNC(=N)N)NC(=O)[C@H](Cc1ccccc1)NC(=O)[C@H](Cc1ccccc1)NC(=O)[C@H](CC(=O)O)NC(=O)CNC(=O)[C@H](CC(C)C)NC(=O)[C@@H](N)CC(C)C)C(=O)NCC(=O)N[C@@H](CCCCN)C(=O)N[C@@H](CCC(=O)O)C(=O)N[C@@H](Cc1ccccc1)C(=O)N[C@@H](CCCCN)C(=O)N[C@@H](CCCNC(=N)N)C(=O)N[C@H](C(=O)N[C@H](C(=O)N[C@@H](CCC(N)=O)C(=O)N[C@@H](CCCNC(=N)N)C(=O)N[C@H](C(=O)N[C@@H](CCCCN)C(=O)N[C@@H](CC(=O)O)C(=O)N[C@@H](Cc1ccccc1)C(=O)N[C@@H](CC(C)C)C(=O)N[C@@H](CCCNC(=N)N)C(=O)N[C@@H](CC(N)=O)C(=O)N[C@@H](CC(C)C)C(=O)N[C@H](C(=O)N1CCC[C@H]1C(=O)N[C@@H](CCCNC(=N)N)C(=O)N[C@H](C(=O)N[C@@H](CCC(=O)O)C(=O)N[C@@H](CO)C(=O)O)[C@@H](C)O)C(C)C)[C@@H](C)CC)C(C)C)[C@@H](C)CC [CATHELICIDIN]
- MIC (Escherichia coli [1]): 32 µg/mL (≈ 7.12 µM)
- MIC (Pseudomonas aeruginosa [2]): 64 µg/mL (≈ 14.2 µM)
- MIC [3]: 32 µg/mL (≈ 7.12 µM)
- MIC (Staphylococcus aureus [4]): 32 µg/mL (≈ 7.12 µM)
- TI [5]: 25.6
- TI [6]: 25.6
- IC90 (Pseudomonas aeruginosa [7]): 64 µg/mL (≈ 14.2 µM)
- Activity (Escherichia coli [8]): Active
- Activity (Staphylococcus aureus [9]): Active
- TI [10]: 25.6
- TI [11]: 25.6

SMILES: CCC(CC)Cn1cc(NC(=O)[C@@H](N)CCCNC(=N)N)c(C(=O)N[C@@H](CCCNC(=N)N)C(N)=O)n1
- MIC (Escherichia coli [1]): > 64 µg/mL
- MIC (Pseudomonas aeruginosa [2]): > 64 µg/mL
- MIC [3]: > 64 µg/mL
- MIC (Staphylococcus aureus [4]): > 64 µg/mL

SMILES: N=C(N)NCCC[C@H](NC(=O)c1nn(CCCc2ccccc2)cc1NC(=O)[C@@H](N)CCCNC(=N)N)C(N)=O
- MIC (Escherichia coli [1]): > 64 µg/mL
- MIC (Pseudomonas aeruginosa [2]): > 64 µg/mL
- MIC [3]: > 64 µg/mL
- MIC (Staphylococcus aureus [4]): 64 µg/mL (≈ 115 µM)

SMILES: CC[C@H](C)[C@H](NC(=O)CN)C(=O)NCC(=O)N[C@@H](C)C(=O)N[C@H](C(=O)N[C@@H](CC(C)C)C(=O)N[C@@H](CCCCN)C(=O)N[C@H](C(=O)N[C@@H](CC(C)C)C(=O)N[C@H](C(=O)N[C@H](C(=O)NCC(=O)N[C@@H](CC(C)C)C(=O)N1CCC[C@H]1C(=O)N[C@@H](C)C(=O)N[C@@H](CC(C)C)C(=O)N[C@H](C(=O)N[C@@H](CO)C(=O)N[C@@H](Cc1c[nH]c2ccccc12)C(=O)N[C@H](C(=O)N[C@@H](CCCCN)C(=O)N[C@@H](CCCNC(=N)N)C(=O)N[C@@H](CCCCN)C(=O)N[C@@H](CCCNC(=N)N)C(=O)N[C@@H](CCC(N)=O)C(=O)N[C@@H](CCC(N)=O)C(N)=O)[C@@H](C)CC)[C@@H](C)CC)[C@@H](C)O)[C@@H](C)O)C(C)C)C(C)C [MELITTIN]
- TI [5]: 0.5
- TI [6]: 0.5
- MIC (Enterococcus faecium): 16 µg/mL (≈ 5.62 µM)
- Activity (Escherichia coli [12]): Dose-dependent effect
- Activity (Escherichia coli [8]): Active
- Activity (Staphylococcus aureus [9]): Active
- Activity (Escherichia coli [13]): inactive
- Activity (Staphylococcus aureus [14]): inactive
- TI [10]: 0.5
- TI [11]: 0.5

SMILES: N=C(N)NCCC[C@H](NC(=O)c1nn(CCc2cccc3ccccc23)cc1NC(=O)[C@@H](N)CCCNC(=N)N)C(N)=O
- MIC (Escherichia coli [1]): > 64 µg/mL
- MIC (Pseudomonas aeruginosa [2]): > 64 µg/mL
- MIC [3]: > 64 µg/mL
- MIC (Staphylococcus aureus [4]): 32 µg/mL (≈ 54 µM)

SMILES: N=C(N)NCCC[C@H](NC(=O)c1nn(CCC(c2ccccc2)c2ccccc2)cc1NC(=O)[C@@H](N)CCCNC(=N)N)C(N)=O
- MIC (Escherichia coli [1]): > 64 µg/mL
- MIC (Pseudomonas aeruginosa [2]): 8 µg/mL (≈ 12.6 µM)
- MIC [3]: > 64 µg/mL
- MIC (Staphylococcus aureus [4]): 8 µg/mL (≈ 12.6 µM)
- Ratio (Pseudomonas aeruginosa [15]): 4 - 8
- Ratio (Staphylococcus aureus [16]): 4 - 8
- Ratio (Staphylococcus aureus [17]): 2 - 4
- Ratio (Pseudomonas aeruginosa [18]): 2 - 4

SMILES: N=C(N)NCCC[C@H](NC(=O)c1nn(CCCc2ccccc2)cc1N)C(N)=O
- MIC (Escherichia coli [1]): > 64 µg/mL
- MIC (Pseudomonas aeruginosa [2]): > 64 µg/mL
- MIC [3]: > 64 µg/mL
- MIC (Staphylococcus aureus [4]): > 64 µg/mL

SMILES: N=C(N)NCCC[C@H](NC(=O)c1nn(CCc2cccc3ccccc23)cc1NC(=O)[C@H](CCCNC(=N)N)NC(=O)c1nn(CCc2cccc3ccccc23)cc1NC(=O)[C@@H](N)CCCNC(=N)N)C(N)=O
- MIC (Escherichia coli [1]): 32 µg/mL (≈ 31.6 µM)
- MIC (Pseudomonas aeruginosa [2]): 8 µg/mL (≈ 7.9 µM)
- MIC [3]: 32 µg/mL (≈ 31.6 µM)
- MIC (Staphylococcus aureus [4]): 4 µg/mL (≈ 3.95 µM)

SMILES: N=C(N)NCCC[C@H](NC(=O)c1nn(CCc2cccc3ccccc23)cc1N)C(N)=O
- MIC (Escherichia coli [1]): > 64 µg/mL
- MIC (Pseudomonas aeruginosa [2]): > 64 µg/mL
- MIC [3]: > 64 µg/mL
- MIC (Staphylococcus aureus [4]): > 64 µg/mL
